Hits are enriched below; roughly 0.23% of the tested compounds scored in any of these assays.
Rad51 HR inh: human RAD51 strand exchange inhibitors, primary screen, biochemical, fluorescence | DNA repair protein RAD51 homolog 1 (Homo sapiens), Q06609 | hRad51 DNA strand exchange, fluorescence dequenching | inhibition, % at 10 µM | 200,000 compounds, 0.085% hits | AID 1385, 2008;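 active means inhibition above 40% at the single screening dose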;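 further: 0% = DMSO control wells and 100% = blanks with heterologous ssDNA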
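material = hRad51 filaments on single-stranded DNA | timing = filaments 15 min 37 °C, then compound 30 min | signal = FRET fluorescence dequenching, excitation 485 nm, emission 520 nm | benchmarks = control wells and blank wells on each plate | evaluation = percent inhibition relative to plate controls and blanks | compound = 10 µM final, single point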
Bim-Bcl-B: inhibitors of Bim-Bcl-B binding, primary screen, biochemical, multiplexed, human Bcl-2 family; Bcl-2-like protein 10 (Homo sapiens), Q9HD36; bead-based flow cytometry, Bim peptide-Bcl-B binding; inhibition, % at 10 µM; 190,000 compounds, 0.073% hits;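 further: 0% = tracer peptide without compound and 100% = reference inhibitor peptide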
Bim-Bcl-XL: inhibitors of Bim-Bcl-XL binding, primary screen, biochemical, multiplexed, bead flow cytometry, human Bcl-XL. 190,000 compounds, 0.04% hits. Bcl-2-like protein 1 (Homo sapiens), Q07817. inhibition, % at 10 µM. Bim peptide-Bcl-XL binding, fluorescence. AID 1007, 2008
Bcl-W Bim block: inhibitors of Bim binding to Bcl-W, primary screen, biochemical, multiplexed, bead-based flow cytometry | Bcl-2-like protein 2 (Homo sapiens), Q92843 | Bim peptide-Bcl-W binding | inhibition, % at 10 µM | 190,000 compounds, 0.02% hits | AID 952, 2007;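 further: 0% = bound tracer without compound and 100% = peptide blocker; higher means less fluorescent Bim peptide bound to Bcl-W beads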
Target sequence (Q92843 whole entry, looked up): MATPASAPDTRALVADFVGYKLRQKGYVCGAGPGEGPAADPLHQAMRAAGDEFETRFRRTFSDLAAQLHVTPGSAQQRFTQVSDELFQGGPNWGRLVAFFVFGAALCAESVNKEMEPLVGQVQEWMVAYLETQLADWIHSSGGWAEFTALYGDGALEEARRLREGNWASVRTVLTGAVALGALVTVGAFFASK
Bim-Bfl-1: inhibitors of Bim binding to Bfl-1, primary screen, biochemical, multiplexed, bead-based flow cytometry | Bim-Bfl-1 binding inhibition | inhibition, % at 10 µM | 190,000 compounds, 0.12% hits;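 further: 0% = wells without compound plus tracer and 100% = blocker peptide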
Target sequence (Q16548 whole entry, looked up): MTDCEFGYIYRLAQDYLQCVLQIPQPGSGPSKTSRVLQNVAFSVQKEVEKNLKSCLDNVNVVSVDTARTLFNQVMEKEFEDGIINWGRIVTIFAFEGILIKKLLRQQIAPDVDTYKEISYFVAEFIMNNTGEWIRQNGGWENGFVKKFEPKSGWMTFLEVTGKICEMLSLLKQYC
Bcl-2 Bim block: inhibitors of Bim-Bcl-2 binding, primary screen, biochemical, multiplexed, human Bcl-2 family; Apoptosis regulator Bcl-2 (Homo sapiens), P10415; Bead-based flow cytometry, Bim peptide-Bcl-2 binding; inhibition, % at 10 µM; 190,000 compounds, 0.06% hits; AID 950, 2007; in the data active means inhibition above about 40%;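 further: 0% = no compound wells with probe peptide and 100% = reference peptide inhibitor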
* = called active by the depositor; . = no result shown. Unless noted, no stated cut-off is given here; in the data, active means inhibition above about 40%.

SMILES	Rad51 HR inh	Bim-Bcl-B	Bim-Bcl-XL	Bcl-W Bim block	Bim-Bfl-1	Bcl-2 Bim block
Cc1nc2cc(NCc3cc([N+](=O)[O-])ccc3O)ccc2n1Cc1ccccc1	0	-1	0	1	-2	1
NC(=O)NC(=O)COC(=O)c1cccc(S(=O)(=O)N2CCCCCC2)c1	46*	.	.	.	.	.
COc1ccc(CNS(=O)(=O)c2ccccc2Br)cc1	-1	.	.	.	.	.
CN1/C(=C\C(=O)Nc2ccc(Cl)cc2)C(C)(C)c2ccccc21	-9	25	40*	27	39	26
O=c1cc(-c2ccccc2Cl)oc2ccc([N+](=O)[O-])c(O)c12	60*	-2	-1	0	0	3
COc1ccccc1C(=O)N=Nc1c(O)[nH]c2ccc([N+](=O)[O-])cc12	5	24	44*	27	9	17
O=C1C(Nc2ccc(O)cc2)=C/C(=N/S(=O)(=O)c2cccs2)c2ccccc21	.	-10	-10	-2	-8	-3
Cc1onc(-c2c(Cl)cccc2Cl)c1C(=O)Nn1cnnc1	44*	-10	-7	-5	-15	-4
Cc1cc(=O)oc2cc(OCC(=O)OCC(=O)NC3CC3)ccc12	0	-3	-1	3	-4	-1
NNC(=S)NCCc1ccccc1	-28	-1	1	-4	5	2
C=C(C)CNC(=S)Nc1sc2c(c1C(=O)OCC)CC(C)(C)OC2	4	-24	-12	-8	3	-8
COc1ccc(S(=O)(=O)N2CC(O)C[C@H]2C(=O)OCC(=O)N2CCCCCC2)cc1 (stereo not given in full)	0	-2	-3	0	-6	-5
Cc1cccn2c(=O)c3cc(C(N)=S)c(=N)n(CCCN4CCOCC4)c3nc12	28	48*	9	16	50*	7
CN(C(=O)CSc1nnc(-c2ccncc2)n1-c1ccccc1)C1CCS(=O)(=O)C1 (stereo not given)	48*	.	.	.	.	.
O=C1c2ccccc2-c2onc3c(Oc4ccccc4)cc(O)c1c23	.	-14	29	28	43*	22
CC1(C(=O)N(CC(=O)NC2CCCC2)Cc2ccco2)CC(=O)N=C2C=CC=CN21 (stereo not given)	0	.	25	23	.	88*
CC1Cc2ccccc2N1C(=O)c1ccc(N2CCCCC2)c([N+](=O)[O-])c1 (stereo not given)	-1	-2	-2	-1	-3	-3
O=C(CSCc1ccc(F)cc1)Nc1nc2c(s1)CCCC2	66*	-6	-3	0	-15	-9
O=c1nc2c(O)cccn2c2c1c(=O)[nH]c1ccccc12	-38	4	47*	32	36	24
Nc1ccc(N2CCN(c3ccc(F)cc3)CC2)cc1	-9	-2	0	4	9	5
CN1/C(=C\C=C(/C#N)C(=O)Nc2ccc(Cl)cc2)C(C)(C)c2ccccc21	-143	-3	2	1	2	-6
CC1Cc2ccccc2N1C(=O)c1ccc(N2CCCC2)c([N+](=O)[O-])c1 (stereo not given)	9	72*	8	13	14	56*
Nc1ccc(N2CCCCCC2)cc1	-12	10	6	30	43*	19
Nc1ccc2oc(-c3ccccc3Cl)cc(=O)c2c1O	-4	-4	-4	0	-1	2
Cc1cc(-c2csc(N)n2)c(C)n1C	-4	70*	21	30	20	36
O=C(O)c1ccc(NC2=C/C(=N/S(=O)(=O)c3ccccc3)c3ccccc3C2=O)cc1	.	-21	2	19	47*	12
N#CCC(=O)NNC(=S)Nc1ccccc1C(F)(F)F	41*	1	0	0	-1	1

Source: PubChem
